Columns and labels:
Rattus norvegicus [1] = assay: Antihypertensive activity in spontaneously hypertensive rats was measured as average blood pressure at 30 mg/kg, p.o. after 24 hours of postdose-1; type: functional; settings: route oral
Method in brief: (§1)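 SHR model with two successive doses, designated dose 1 and dose 2. Group-average blood pressure in mmHg was recorded before dosing and at 4 h and 24 h after each dose. The route is oral unless marked intra-arterial or subcutaneous. A table footnote marks doses that gave no significant lowering at 4 or 24 h postdose.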

Rattus norvegicus [2] = assay: Antihypertensive activity in spontaneously hypertensive rats was measured as average blood pressure at 30 mg/kg, po after 24 hours of postdose-2; type: functional; method in brief: as §1
Rattus norvegicus [3] = assay: Antihypertensive activity in spontaneously hypertensive rats was measured as average blood pressure at 30 mg/kg, p.o. after 4 hours of postdose-1; type: functional; settings: route oral; method in brief: as §1
Rattus norvegicus [4] = assay: Antihypertensive activity in spontaneously hypertensive rats was measured as average blood pressure at 30 mg/kg, p.o. after 4 hours of postdose-2; type: functional; settings: route oral; method in brief: as §1
Rattus norvegicus [5] = assay: Antihypertensive activity in spontaneously hypertensive rats was measured as average blood pressure at 30 mg/kg, po before predose; type: functional; method in brief: as §1
Rattus norvegicus [6] = assay: Antihypertensive activity in spontaneously hypertensive rats was measured as average blood pressure at 10 mg/kg, p.o. before predose; type: functional; settings: route oral; method in brief: as §1
Rattus norvegicus [7] = assay: Antihypertensive activity in spontaneously hypertensive rats was measured as average blood pressure at 10 mg/kg, p.o. after 24 hours of postdose-2; type: functional; settings: route oral; method in brief: as §1
Rattus norvegicus [8] = assay: Antihypertensive activity in spontaneously hypertensive rats was measured as average blood pressure at 10 mg/kg, p.o. after 4 hours of postdose-1; type: functional; settings: route oral; method in brief: as §1
Rattus norvegicus [9] = assay: Antihypertensive activity in spontaneously hypertensive rats was measured as average blood pressure at 10 mg/kg, p.o. after 24 hours of postdose-1; type: functional; settings: route oral; method in brief: as §1
Rattus norvegicus [10] = assay: Antihypertensive activity in spontaneously hypertensive rats was measured as average blood pressure at 10 mg/kg, p.o. after 4 hours of postdose-2; type: functional; settings: route oral; method in brief: as §1
Rattus norvegicus [11] = assay: Antihypertensive activity in spontaneously hypertensive rats was measured as average blood pressure at 100 mg/kg, p.o. after 24 hours of postdose-1; type: functional; settings: route oral; method in brief: as §1
Rattus norvegicus [12] = assay: Antihypertensive activity in spontaneously hypertensive rats was measured as average blood pressure at 100 mg/kg, p.o. after 24 hours of postdose-2; type: functional; settings: route oral; method in brief: as §1
Rattus norvegicus [13] = assay: Antihypertensive activity in spontaneously hypertensive rats was measured as average blood pressure at 100 mg/kg, p.o. after 4 hours of postdose-1; type: functional; settings: route oral; method in brief: as §1
Rattus norvegicus [14] = assay: Antihypertensive activity in spontaneously hypertensive rats was measured as average blood pressure at 100 mg/kg, p.o. after 4 hours of postdose-2; type: functional; settings: route oral; method in brief: as §1
Rattus norvegicus [15] = assay: Antihypertensive activity in spontaneously hypertensive rats was measured as average blood pressure at 100 mg/kg, p.o. before predose; type: functional; settings: route oral; method in brief: as §1
Rattus norvegicus [16] = assay: Antihypertensive activity in spontaneously hypertensive rats was measured as average blood pressure at 15 mg/kg, po after 24 hours of postdose-1; No significant lowering of blood pressure; type: functional, organism-based; parameters: dose 15 mg/kg; method in brief: as §1
Rattus norvegicus [17] = assay: Antihypertensive activity in spontaneously hypertensive rats was measured as average blood pressure at 15 mg/kg, p.o. after 4 hours of postdose-1; No significant lowering of blood pressure; type: functional, organism-based; parameters: dose 15 mg/kg; method in brief: as §1
Rattus norvegicus [18] = assay: Antihypertensive activity in spontaneously hypertensive rats was measured as average blood pressure at 100 mg/kg, p.o. after 24 hours of postdose-1; No significant lowering of blood pressure; type: functional, organism-based; parameters: dose 100 mg/kg; method in brief: as §1
Rattus norvegicus [19] = assay: Antihypertensive activity in spontaneously hypertensive rats was measured as average blood pressure at 100 mg/kg, po after 4 hours of postdose-1; No significant lowering of blood pressure; type: functional, organism-based; parameters: dose 100 mg/kg; method in brief: as §1
Rattus norvegicus [20] = assay: Antihypertensive activity in spontaneously hypertensive rats was measured as average blood pressure at 15 mg/kg, ia after 24 hours of postdose-1; type: functional; settings: route intra-arterial; method in brief: as §1
Rattus norvegicus [21] = assay: Antihypertensive activity in spontaneously hypertensive rats was measured as average blood pressure at 15 mg/kg, ia after 4 hours of postdose-1; type: functional; settings: route intra-arterial; method in brief: as §1
Rattus norvegicus [22] = assay: Antihypertensive activity in spontaneously hypertensive rats was measured as average blood pressure at 15 mg/kg, sc after 24 hours of postdose-1; type: functional; settings: route subcutaneous; method in brief: as §1
Rattus norvegicus [23] = assay: Antihypertensive activity in spontaneously hypertensive rats was measured as average blood pressure at 15 mg/kg, sc after 24 hours of postdose-2; type: functional; settings: route subcutaneous; method in brief: as §1
Rattus norvegicus [24] = assay: Antihypertensive activity in spontaneously hypertensive rats was measured as average blood pressure at 15 mg/kg, sc after 4 hours of postdose-1; type: functional; settings: route subcutaneous; method in brief: as §1
Rattus norvegicus [25] = assay: Antihypertensive activity in spontaneously hypertensive rats was measured as average blood pressure at 15 mg/kg, sc after 4 hours of postdose-2; type: functional; settings: route subcutaneous; method in brief: as §1
Rattus norvegicus [26] = assay: Antihypertensive activity in spontaneously hypertensive rats was measured as average blood pressure at 15 mg/kg, sc before predose subcutaneous; type: functional; method in brief: as §1
Rattus norvegicus [27] = assay: Antihypertensive activity in spontaneously hypertensive rats was measured as average blood pressure at 15 mg/kg, ia after 4 hours of postdose-2; type: functional; settings: route intra-arterial; method in brief: as §1
Rattus norvegicus [28] = assay: Antihypertensive activity in spontaneously hypertensive rats was measured as average blood pressure at 15 mg/kg, ia before predose intra arterial.; type: functional, Artery; method in brief: as §1
Rattus norvegicus [29] = assay: Antihypertensive activity in spontaneously hypertensive rats was measured as average blood pressure at 50 mg/kg, po after 4 hours of postdose-2; type: functional
Method in brief: (§2)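 Spontaneously hypertensive rats dosed orally twice. Average blood pressure (mmHg) recorded before dosing and at 4 h and 24 h after the first dose and after the second dose. Postdose values checked for significant lowering against predose.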

Rattus norvegicus [30] = assay: Antihypertensive activity in spontaneously hypertensive rats was measured as average blood pressure at 50 mg/kg, p.o. before predose; type: functional; settings: route oral; method in brief: as §2
Rattus norvegicus [31] = assay: Antihypertensive activity in spontaneously hypertensive rats was measured as average blood pressure at 50 mg/kg, p.o. after 24 hours of postdose-2; type: functional; settings: route oral; method in brief: as §2
Rattus norvegicus [32] = assay: Antihypertensive activity in spontaneously hypertensive rats was measured as average blood pressure at 50 mg/kg, p.o. after 4 hours of postdose-1; type: functional; settings: route oral; method in brief: as §2
Rattus norvegicus [33] = assay: Antihypertensive activity in spontaneously hypertensive rats was measured as average blood pressure at 50 mg/kg, p.o. after 24 hours of postdose-1; type: functional; settings: route oral; method in brief: as §2
Rattus norvegicus [34] = assay: Antihypertensive activity in spontaneously hypertensive rats was measured as average blood pressure at 13 mg/kg, po after 24 hours of postdose-1; type: functional; method in brief: as §1
Rattus norvegicus [35] = assay: Antihypertensive activity in spontaneously hypertensive rats was measured as average blood pressure at 13 mg/kg, p.o. after 24 hours of postdose-2; type: functional; settings: route oral; method in brief: as §1
Rattus norvegicus [36] = assay: Antihypertensive activity in spontaneously hypertensive rats was measured as average blood pressure at 13 mg/kg, p.o. after 4 hours of postdose-2; type: functional; settings: route oral; method in brief: as §1
Rattus norvegicus [37] = assay: Antihypertensive activity in spontaneously hypertensive rats was measured as average blood pressure at 13 mg/kg, p.o. before predose; type: functional; settings: route oral; method in brief: as §1
Rattus norvegicus [38] = assay: Antihypertensive activity in spontaneously hypertensive rats was measured as average blood pressure at 13 mg/kg, p.o. after 4 hours of postdose-1; type: functional; settings: route oral; method in brief: as §1

Structure (SMILES): CC(=O)c1c(-c2ccc(Cl)cc2)c(-c2ccc(Cl)cc2)nn(CCOC(=O)Cc2ccccc2)c1=O
- BP (Rattus norvegicus [1]): 154 mmHg
- BP (Rattus norvegicus [2]): 127 mmHg
- BP (Rattus norvegicus [3]): 165 mmHg
- BP (Rattus norvegicus [4]): 146 mmHg
- BP (Rattus norvegicus [5]): 174 mmHg

Structure (SMILES): CC(=O)OCCn1nc(-c2ccc(Cl)cc2)c(-c2ccc(Cl)cc2)c(C(C)=O)c1=O
- BP (Rattus norvegicus [6]): 183 mmHg
- BP (Rattus norvegicus [7]): 176 mmHg
- BP (Rattus norvegicus [8]): 162 mmHg
- BP (Rattus norvegicus [9]): 181 mmHg
- BP (Rattus norvegicus [10]): 149 mmHg
- BP (Rattus norvegicus [11]): 132 mmHg
- BP (Rattus norvegicus [12]): 143 mmHg
- BP (Rattus norvegicus [1]): 165 mmHg
- BP (Rattus norvegicus [2]): 152 mmHg
- BP (Rattus norvegicus [4]): 140 mmHg
- BP (Rattus norvegicus [5]): 183 mmHg
- BP (Rattus norvegicus [13]): 150 mmHg
- BP (Rattus norvegicus [14]): 122 mmHg
- BP (Rattus norvegicus [15]): 182 mmHg

Structure (SMILES): CC(=O)c1c(-c2ccc(Cl)cc2)c(-c2ccc(Cl)cc2)nn(CCOC(=O)C(N)Cc2ccccc2)c1=O (centres undefined)
- BP (Rattus norvegicus [16]): Not significant
- BP (Rattus norvegicus [17]): Not significant

Structure (SMILES): CSCCC(N)C(=O)OCCn1nc(-c2ccc(Cl)cc2)c(-c2ccc(Cl)cc2)c(C(C)=O)c1=O (centres undefined)
- BP (Rattus norvegicus [16]): Not significant
- BP (Rattus norvegicus [17]): Not significant

Structure (SMILES): CC(=O)c1c(-c2ccc(Cl)cc2)c(-c2ccc(Cl)cc2)nn(CCOC(=O)C(Cc2ccccc2)NC(=O)OCc2ccccc2)c1=O (centres undefined)
- BP (Rattus norvegicus [18]): Not significant
- BP (Rattus norvegicus [19]): Not significant

Structure (SMILES): CCC(=O)OCCn1nc(-c2ccc(Cl)cc2)c(-c2ccc(Cl)cc2)c(C(C)=O)c1=O
- BP (Rattus norvegicus [1]): 136 mmHg
- BP (Rattus norvegicus [2]): 168 mmHg
- BP (Rattus norvegicus [3]): 133 mmHg
- BP (Rattus norvegicus [4]): 129 mmHg
- BP (Rattus norvegicus [5]): 181 mmHg

Structure (SMILES): CC(=O)c1c(-c2ccc(Cl)cc2)c(-c2ccc(Cl)cc2)nn(CCOC(=O)C(N)CCCCN)c1=O.Cl.Cl (centres undefined)
- BP (Rattus norvegicus [20]): 159 mmHg
- BP (Rattus norvegicus [21]): 183 mmHg
- BP (Rattus norvegicus [22]): 171 mmHg
- BP (Rattus norvegicus [23]): 185 mmHg
- BP (Rattus norvegicus [24]): 169 mmHg
- BP (Rattus norvegicus [25]): 166 mmHg
- BP (Rattus norvegicus [26]): 181 mmHg
- BP (Rattus norvegicus [27]): 171 mmHg
- BP (Rattus norvegicus [28]): 199 mmHg

Structure (SMILES): C[C@](N)(Cc1ccc(O)c(O)c1)C(=O)O [METHYLDOPA]
- BP (Rattus norvegicus [11]): 174 mmHg
- BP (Rattus norvegicus [12]): 166 mmHg
- BP (Rattus norvegicus [13]): 161 mmHg
- BP (Rattus norvegicus [14]): 155 mmHg
- BP (Rattus norvegicus [15]): 178 mmHg

Structure (SMILES): N=C(N)NCCN1CCCCCCC1 [GUANETHIDINE]
- BP (Rattus norvegicus [29]): 138 mmHg
- BP (Rattus norvegicus [30]): 187 mmHg
- BP (Rattus norvegicus [31]): 186 mmHg
- BP (Rattus norvegicus [32]): 154 mmHg
- BP (Rattus norvegicus [33]): 166 mmHg

Structure (SMILES): CC(=O)c1c(-c2ccc(Cl)cc2)c(-c2ccc(Cl)cc2)nn(CCOC(=O)CCN)c1=O.Cl
- BP (Rattus norvegicus [34]): 215 mmHg
- BP (Rattus norvegicus [35]): 209 mmHg
- BP (Rattus norvegicus [36]): 195 mmHg
- BP (Rattus norvegicus [37]): 215 mmHg
- BP (Rattus norvegicus [38]): 210 mmHg
